Assay results reported in ChEMBL document CHEMBL3351269, “Phenylimidazoles as potent and selective inhibitors of coagulation factor XIa with in vivo antithrombotic activity” (J Med Chem, 2014).
pKi: −log10 of the molar value.

Assays:
Coagulation factor XI = Coagulation factor XI (Homo sapiens, UniProt P03951); assay: Inhibition of human coagulation factor 11a using p-nitroaniline as substrate assessed as substrate hydrolysis by spectrophotometrically
Outline: (§1)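 Purified human enzymes; reaction started by adding enzyme to substrate with or without inhibitor, excess substrate and inhibitor over enzyme, 1% DMSO, room temperature, 10–120 min. pNA read at 405 nm. FXIa, FXIIa and chymotrypsin in HEPES pH 7.4 with NaCl, KCl and PEG; FXa and kallikrein in phosphate pH 7.5; FVIIa in HEPES with CaCl2. IC50 from duplicates over 8–11 concentrations, converted to Ki assuming competitive inhibition.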

Coagulation factor VII = target: T1, Coagulation factor VII (Homo sapiens, UniProt P08709); assay: Inhibition of human coagulation factor 7a using H-(D)-Ile-Pro-Arg-pNA as substrate by spectrophotometric analysis; outline: as §1
T1 sequence (P08709 whole entry): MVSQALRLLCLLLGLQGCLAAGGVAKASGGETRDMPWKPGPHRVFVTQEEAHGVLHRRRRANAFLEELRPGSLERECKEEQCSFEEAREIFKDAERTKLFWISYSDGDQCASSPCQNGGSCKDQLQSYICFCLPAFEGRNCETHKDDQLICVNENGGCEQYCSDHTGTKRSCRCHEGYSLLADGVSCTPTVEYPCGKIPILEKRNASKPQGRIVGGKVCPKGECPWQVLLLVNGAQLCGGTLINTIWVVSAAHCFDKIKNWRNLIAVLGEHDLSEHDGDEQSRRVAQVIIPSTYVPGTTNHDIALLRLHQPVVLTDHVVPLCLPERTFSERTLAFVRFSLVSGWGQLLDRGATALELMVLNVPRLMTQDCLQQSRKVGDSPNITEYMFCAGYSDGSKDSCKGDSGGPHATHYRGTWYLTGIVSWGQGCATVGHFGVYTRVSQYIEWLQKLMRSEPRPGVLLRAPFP

Coagulation factor X = Coagulation factor X (Homo sapiens, UniProt P00742); assay: Inhibition of human coagulation factor 10a using N-benzoyl-Ile-Glu-(OH, OMe)-Gly-Arg-pNA as substrate by spectrophotometric analysis; outline: as §1
Chain of Coagulation factor X (P00742 41-179 limits assumed): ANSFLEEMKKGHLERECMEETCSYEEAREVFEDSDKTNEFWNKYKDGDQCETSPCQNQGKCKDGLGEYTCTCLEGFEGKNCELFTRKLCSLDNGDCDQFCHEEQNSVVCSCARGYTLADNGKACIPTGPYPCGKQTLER
Chain of Coagulation factor X (P00742 235-488 limits assumed): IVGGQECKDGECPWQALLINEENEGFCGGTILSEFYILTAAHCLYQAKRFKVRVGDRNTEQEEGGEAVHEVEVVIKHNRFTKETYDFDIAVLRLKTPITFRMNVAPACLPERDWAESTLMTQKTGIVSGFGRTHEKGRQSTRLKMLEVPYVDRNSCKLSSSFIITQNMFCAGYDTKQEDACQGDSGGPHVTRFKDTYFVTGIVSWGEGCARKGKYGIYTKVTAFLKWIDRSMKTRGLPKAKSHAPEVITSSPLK

Plasma kallikrein = Plasma kallikrein (Homo sapiens, UniProt P03952); assay: Inhibition of human plasma kallikrein using H-D-Pro-Phe-Arg-pNA as substrate; outline: as §1
Chain of Plasma kallikrein (P03952 20-390 limits assumed): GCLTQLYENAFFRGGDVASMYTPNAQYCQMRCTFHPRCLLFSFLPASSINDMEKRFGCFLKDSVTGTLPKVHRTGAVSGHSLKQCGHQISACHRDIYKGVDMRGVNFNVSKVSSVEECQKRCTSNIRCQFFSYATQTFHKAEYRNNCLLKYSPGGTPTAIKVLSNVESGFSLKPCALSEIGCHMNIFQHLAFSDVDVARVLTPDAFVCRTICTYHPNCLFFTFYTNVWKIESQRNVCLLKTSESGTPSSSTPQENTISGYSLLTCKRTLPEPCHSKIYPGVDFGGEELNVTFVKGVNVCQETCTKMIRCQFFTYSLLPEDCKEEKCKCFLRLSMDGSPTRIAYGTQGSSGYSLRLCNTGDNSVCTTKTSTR
Chain of Plasma kallikrein (P03952 391-638 limits assumed): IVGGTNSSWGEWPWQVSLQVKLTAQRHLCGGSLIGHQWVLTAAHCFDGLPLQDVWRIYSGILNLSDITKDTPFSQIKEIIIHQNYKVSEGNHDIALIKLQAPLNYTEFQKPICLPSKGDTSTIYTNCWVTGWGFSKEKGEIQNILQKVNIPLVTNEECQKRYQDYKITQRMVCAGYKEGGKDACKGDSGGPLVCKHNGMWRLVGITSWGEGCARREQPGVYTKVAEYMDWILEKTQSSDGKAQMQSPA

[1] = Solubility of the compound in 100 mM phosphate buffer at pH 7.4; type: physicochemical
Outline: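 Solubility of the amorphous bis-HCl salt in 100 mM phosphate buffer, pH 7.4.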

Oryctolagus cuniculus = assay: Antithrombotic activity in iv dosed New Zealand male rabbit AV-shunt thrombosis model assessed as inhibition of thrombus formation infused at 1 mg/kg/hr; type: functional; conditions: read-out: ID50 (the source's name)
[2] = Anticoagulant activity in healthy human plasma assessed as concentration required to 2 fold prolong clotting time by aPTT assay; type: functional
Outline: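 Citrated human plasma from healthy volunteers (one-tenth volume 0.11 M buffered citrate; spun 2000g, 10 min, kept on ice). Inhibitor from 10 mM DMSO stock, diluted in plasma, up to seven concentrations. aPTT with Alexin: plasma warmed 1 min at 37 °C, reagent added, CaCl2 2 min later. Duplicates, as ratio to baseline. EC2x by linear interpolation, as total plasma concentration.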

Chain of Coagulation factor XI (P03951 19-387 limits assumed): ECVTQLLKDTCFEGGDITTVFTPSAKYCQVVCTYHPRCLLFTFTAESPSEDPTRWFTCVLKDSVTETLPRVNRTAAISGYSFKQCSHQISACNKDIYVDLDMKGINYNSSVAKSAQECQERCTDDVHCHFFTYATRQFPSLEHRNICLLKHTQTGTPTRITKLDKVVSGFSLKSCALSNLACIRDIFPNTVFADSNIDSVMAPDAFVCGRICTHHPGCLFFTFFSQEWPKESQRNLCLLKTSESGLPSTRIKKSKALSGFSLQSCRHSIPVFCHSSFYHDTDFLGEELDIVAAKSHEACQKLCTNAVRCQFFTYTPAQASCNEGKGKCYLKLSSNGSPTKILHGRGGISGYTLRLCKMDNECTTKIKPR
Chain of Coagulation factor XI (P03951 388-625 limits assumed): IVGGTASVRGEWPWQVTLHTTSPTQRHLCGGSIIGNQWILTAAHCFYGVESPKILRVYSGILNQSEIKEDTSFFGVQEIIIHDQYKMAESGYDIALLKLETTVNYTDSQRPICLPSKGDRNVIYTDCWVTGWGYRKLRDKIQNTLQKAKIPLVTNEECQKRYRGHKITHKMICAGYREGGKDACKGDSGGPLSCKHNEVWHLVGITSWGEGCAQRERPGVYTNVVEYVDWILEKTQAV

| pKi (Coagulation factor XI) | pKi (Coagulation factor VII) | pKi (Coagulation factor X) | pKi (Plasma kallikrein) | solubility [1] [µg/mL] | Structure (SMILES) | ED50 (Oryctolagus cuniculus) [mg/kg] | 2aPTT [2] [µM] |
| --- | --- | --- | --- | --- | --- | --- | --- |
| 5.95 | < 4.96 | < 5.09 | 5.93 | – | N#Cc1cccc(-c2c[nH]c([C@H](Cc3ccccc3)NC(=O)[C@H]3CC[C@H](CN)CC3)n2)c1 | – | – |
| 6.01 | – | – | 5.65 | – | NC[C@H]1CC[C@H](C(=O)N[C@@H](Cc2ccccc2)c2nc(-c3ccccc3)n[nH]2)CC1 | – | – |
| 5.16 | – | – | 5.30 | – | NC[C@H]1CC[C@H](C(=O)N[C@@H](Cc2ccccc2)c2cc(-c3ccccc3)n[nH]2)CC1 | – | – |
| 6.23 | < 4.96 | < 5.09 | 5.42 | – | NC[C@H]1CC[C@H](C(=O)N[C@@H](Cc2ccccc2)c2nc(-c3ccc(C(=O)O)cc3)c[nH]2)CC1 (mixture of isomers) | – | – |
| 6.46 | < 4.96 | < 5.09 | 6.66 | – | CNC(=O)c1ccc(-c2c[nH]c([C@H](Cc3ccccc3)NC(=O)[C@H]3CC[C@H](CN)CC3)n2)cc1 | – | – |
| 5.79 | – | – | 5.35 | – | NC[C@H]1CC[C@H](C(=O)N[C@@H](Cc2ccccc2)c2c[nH]c(-c3ccccc3)n2)CC1 | – | – |
| – | – | – | – | 946 | Cl.NC[C@H]1CC[C@H](C(=O)N[C@@H](Cc2ccccc2)c2nc(-c3ccc4c(N)n[nH]c4c3)c(Cl)[nH]2)CC1 | 0.6 | – |
| 6.10 | < 4.96 | < 5.09 | 5.72 | – | COC(=O)c1ccc(-c2c[nH]c([C@H](Cc3ccccc3)NC(=O)[C@H]3CC[C@H](CN)CC3)n2)cc1 | – | – |
| 6.82 | < 4.96 | < 5.09 | 6.12 | – | NC[C@H]1CC[C@H](C(=O)N[C@@H](Cc2ccccc2)c2nc(-c3ccc(CC(=O)O)cc3)c[nH]2)CC1 | – | – |
| 8.05 | < 4.96 | < 5.09 | 7.35 | – | NC[C@H]1CC[C@H](C(=O)N[C@@H](Cc2ccccc2)c2nc(-c3ccc(C(N)=O)cc3)c(Br)[nH]2)CC1.O=C(O)C(F)(F)F | – | 10 |
| 6.92 | < 4.96 | < 5.09 | 6.48 | – | NC[C@H]1CC[C@H](C(=O)N[C@@H](Cc2ccccc2)c2nc(-c3ccccc3)c[nH]2)CC1.O=C(O)C(F)(F)F | – | >40 |
| 8.40 | < 4.96 | < 5.05 | 7.70 | – | NC[C@H]1CC[C@H](C(=O)N[C@@H](Cc2ccccc2)c2nc(-c3ccc(C(N)=O)cc3)c(Cl)[nH]2)CC1.O=C(O)C(F)(F)F | – | 6 |
| 6.31 | < 4.96 | < 5.09 | 5.87 | – | CCOC(=O)Cc1ccc(-c2c[nH]c([C@H](Cc3ccccc3)NC(=O)[C@H]3CC[C@H](CN)CC3)n2)cc1 | – | – |
| 9.70 | 6.20 | 6.47 | 8.70 | – | CC(C)CC(=O)Nc1cc(-c2ccc(C(N)=O)cc2C(=O)O)cc([C@@H]2C[C@](C)(c3ccccc3)c3cc(C(=N)N)ccc3N2)c1 | – | 2 |
| 9.52 | 5.21 | < 5.09 | 8.70 | – | NC[C@H]1CC[C@H](C(=O)N[C@@H](Cc2ccccc2)c2nc(-c3ccc4c(N)n[nH]c4c3)c(F)[nH]2)CC1.O=C(O)C(F)(F)F | – | 0.5 |
| 6.56 | < 4.96 | < 5.09 | 6.04 | – | NC[C@H]1CC[C@H](C(=O)N[C@@H](Cc2ccccc2)c2nc(-c3cccc(CC(=O)O)c3)c[nH]2)CC1 | – | – |
| 8.52 | < 4.87 | 5.86 | 8.10 | – | NC[C@H]1CC[C@H](C(=O)N[C@@H](Cc2ccccc2)c2nc(-c3ccc(C(N)=O)cc3)c(F)[nH]2)CC1.O=C(O)C(F)(F)F | – | 2 |
| 5.96 | < 4.96 | < 5.09 | 6.04 | – | NC[C@H]1CC[C@H](C(=O)N[C@@H](Cc2ccccc2)c2nc(-c3cccc(C(N)=O)c3)c[nH]2)CC1 | – | – |
| 7.52 | < 4.96 | < 5.05 | 7.22 | – | NC[C@H]1CC[C@H](C(=O)N[C@@H](Cc2ccccc2)c2nc(-c3ccc(C(N)=O)cc3)c[nH]2)CC1.O=C(O)C(F)(F)F | – | >40 |
| 5.51 | – | – | 5.32 | – | NC[C@H]1CC[C@H](C(=O)N[C@@H](Cc2ccccc2)c2nn(-c3ccccc3)c(=O)[nH]2)CC1 | – | – |
| 8.52 | < 4.96 | < 5.09 | 7.30 | – | NC[C@H]1CC[C@H](C(=O)N[C@@H](Cc2ccccc2)c2nc(-c3ccc4c(N)n[nH]c4c3)c[nH]2)CC1.O=C(O)C(F)(F)F | – | 2 |
| 6.26 | < 4.96 | < 5.09 | 5.72 | – | NC[C@H]1CC[C@H](C(=O)N[C@@H](Cc2ccccc2)c2nc(-c3cccc(CC(N)=O)c3)c[nH]2)CC1 | – | – |
| 5.87 | < 4.96 | < 5.09 | 5.26 | – | NC[C@H]1CC[C@H](C(=O)N[C@@H](Cc2ccccc2)c2nc(-c3ccc(S(N)(=O)=O)cc3)c[nH]2)CC1 | – | – |
| 5.84 | – | – | 5.46 | – | NC[C@H]1CC[C@H](C(=O)N[C@@H](Cc2ccccc2)c2ncc(-c3ccccc3)o2)CC1 | – | – |
| 6.20 | < 4.96 | < 5.09 | 5.83 | – | CCOC(=O)Cc1cccc(-c2c[nH]c([C@H](Cc3ccccc3)NC(=O)[C@H]3CC[C@H](CN)CC3)n2)c1 | – | – |
| 5.54 | < 4.96 | < 5.09 | 5.28 | – | CN(C)C(=O)c1ccc(-c2c[nH]c([C@H](Cc3ccccc3)NC(=O)[C@H]3CC[C@H](CN)CC3)n2)cc1 | – | – |
| 6.40 | < 4.96 | < 5.09 | 5.88 | – | NC[C@H]1CC[C@H](C(=O)N[C@@H](Cc2ccccc2)c2nc(-c3ccc(CC(N)=O)cc3)c[nH]2)CC1 (mixture of isomers) | – | – |
| 6.64 | < 4.96 | < 5.09 | 6.03 | – | N#Cc1ccc(-c2c[nH]c([C@H](Cc3ccccc3)NC(=O)[C@H]3CC[C@H](CN)CC3)n2)cc1 | – | – |
